One data set deals with RAW264.7. The data set can be described thus: Antiinflammatory activity against LPS-stimulated mouse RAW264.7 cells assessed as inhibition of NO production after 24 hrs. It is filed as functional, cell-based. The note with it: RAW264.7, 24 h. In outline: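 RAW 264.7 macrophages were stimulated with LPS in the presence of the test agent for 24 h. Inhibition of NO production was expressed as IC50, with quercetin as the reference.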

The subject of data set [1] is Radical scavenging activity. In words: Antioxidant activity assessed as DPPH radical scavenging activity after 30 mins by ELISA reader. In kind it is functional. In outline:
(§1)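 Radical scavenging was tested with Trolox and quercetin as positive controls. Values are from three replicates, reported as means ± SD and expressed as IC50.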

The nature of data set [2]: Antioxidant activity assessed as hydroxyl radical scavenging activity by chemiluminescence analysis. In kind it is functional. The essentials:
as §1

A short description of data set [3]: Cytotoxicity against mouse RAW264.7 cells assessed as cell viability upto 100 uM by MTS assay. Particulars: read-out: Activity. It is filed as cell-based. The essentials:
(§2)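 RAW 264.7 cells were incubated 24 h with the agent at various concentrations up to 100 µM, with or without LPS in the medium. Cell viability was read by MTS assay.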
A general note: Tetrazolium dyes change colour on reduction, which living cells bring about.

A short description of data set [4]: Antioxidant activity assessed as superoxide radical scavenging activity by chemiluminescence analysis. It is filed as functional. The essentials:
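Superoxide (·O2−) scavenging was tested with Trolox and quercetin as positive controls. Values are from three replicates, reported as means ± SD.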

Data set [5] is described as follows: Cytotoxicity against LPS-stimulated mouse RAW264.7 cells assessed as cell viability upto 100 uM by MTS assay. In kind it is cell-based. Particulars: LPS-stimulated RAW264.7 cells, read-out: Activity. The essentials: as §2

With `COc1cc(/C=C/C(=O)OC[C@H]2O[C@@](CO)(O[C@H]3O[C@H](CO)[C@@H](OC(=O)/C=C/c4ccc(O)c(OC)c4)[C@H](O)[C@H]3OC(C)=O)[C@@H](OC(=O)/C=C/c3ccc(O)c(OC)c3)[C@@H]2O)ccc1O`, the IC50 (usually the point on the concentration scale where inhibition reaches its midpoint) in the data set on RAW264.7 stood at 42.1 µM; in data set [1], 69.1 µM; in data set [2], 3.6 µM; in data set [4], 184 µM. Further, the viability in data set [3] and in data set [5] was over 90% each time.

`COc1cc(C2Oc3c(OC)cc(/C=C/C=O)cc3C2COC(=O)c2ccc(O)cc2)ccc1O` (configuration not stated): the IC50 was 69 µM with RAW264.7, over 100 µM in data set [1], 19.1 µM in data set [2] and over 200 µM in data set [4]. The viability in data set [3] and in data set [5] was over 90% throughout.

On to `O=c1c(O)c(-c2ccc(O)c(O)c2)oc2cc(O)cc(O)c12` [QUERCETIN], for which the IC50 in the data set with RAW264.7 was determined as 34.5 µM.

As to `CCO[C@H](c1ccc(O)c(OC)c1)[C@H](COC(=O)c1ccc(O)cc1)Oc1ccc(/C=C/COC(=O)c2ccc(O)cc2)cc1OC` (relative stereo) [QUIQUESETINERVIUSIN C], the IC50 in the data set on RAW264.7 was 95.7 µM; in data set [1], over 100 µM; in data set [2] it was 16.6 µM; in data set [4] it was over 200 µM. For the same compound, the viability in data set [3] and in data set [5] was over 90% in each case.

`COc1cc([C@H](O)[C@H](CO)Oc2c(OC)cc(-c3cc(=O)c4c(O)cc(O)cc4o3)cc2OC)ccc1O` [SALCOLIN B]: the IC50 was 29.5 µM in the data set on RAW264.7, over 100 µM in data set [1], 13.3 µM in data set [2] and over 200 µM in data set [4]. Besides, the viability in data set [3] and in data set [5] was over 90% in each case.

Regarding `COc1cc(/C=C/C(=O)OC[C@H]2O[C@@](CO)(O[C@H]3O[C@H](COC(C)=O)[C@@H](OC(=O)/C=C/c4ccc(O)cc4)[C@H](O)[C@H]3O)[C@@H](OC(=O)/C=C/c3ccc(O)c(OC)c3)[C@@H]2O)ccc1O`, the IC50 in the data set on RAW264.7 is 9.5 µM; in data set [1] it was 64.4 µM; in data set [2] it was 8.4 µM; in data set [4], over 200 µM. Also, the viability in data set [3] and in data set [5] was over 90% each time.

`COc1cc([C@H]2Oc3c(OC)cc(/C=C/COC(=O)c4ccc(O)cc4)cc3[C@@H]2COC(=O)c2ccc(O)cc2)cc(OC)c1O` [QUIQUESETINERVIUSIN B]: the half-maximal inhibitory concentration (IC50) is 223 µM with RAW264.7, 25.7 µM in data set [2] and over 200 µM in data set [4]. The viability in data set [3] and in data set [5] was over 90% throughout.

For `Cc1c(C)c2c(c(C)c1O)CCC(C)(C(=O)O)O2` (configuration not stated) [TROLOX], the IC50 was 32.9 µM in data set [1], 4.31 µM in data set [2] and 25.3 µM in data set [4].

As for `COc1cc(/C=C/C(=O)OC[C@H]2O[C@@](CO)(O[C@H]3O[C@H](CO)[C@@H](OC(=O)/C=C/c4ccc(O)c(OC)c4)[C@H](O)[C@H]3O)[C@@H](OC(=O)/C=C/c3ccc(O)c(OC)c3)[C@@H]2O)ccc1O`, the IC50 with RAW264.7 is 78.1 µM; in data set [1], 62.5 µM; in data set [2] it was 6.8 µM; in data set [4] it was over 200 µM. The viability in data set [3] and in data set [5] was over 90% in each case.

Regarding `COc1cc(/C=C/C(=O)OC[C@H]2O[C@@](CO)(O[C@H]3O[C@H](COC(C)=O)[C@@H](OC(=O)/C=C/c4ccc(O)c(OC)c4)[C@H](O)[C@H]3O)[C@@H](OC(=O)/C=C/c3ccc(O)c(OC)c3)[C@@H]2O)ccc1O`, the IC50 was 60.3 µM in the data set on RAW264.7, 99.6 µM in data set [1], 7.4 µM in data set [2] and over 200 µM in data set [4]. For the same compound, the viability in data set [3] and in data set [5] was over 90% in each case.

For the compound `COc1cc(/C=C/C(=O)OC[C@H]2O[C@@](CO)(O[C@H]3O[C@H](CO)[C@@H](OC(=O)/C=C/c4ccc(O)cc4)[C@H](O)[C@H]3OC(C)=O)[C@@H](OC(=O)/C=C/c3ccc(O)c(OC)c3)[C@@H]2O)ccc1O`, the IC50 was 9.2 µM in the data set with RAW264.7, 68.4 µM in data set [1], 5.5 µM in data set [2] and over 200 µM in data set [4]. For the same compound, the viability in data set [3] and in data set [5] was over 90% in each case.

`COc1cc([C@H]2Oc3c(OC)cc(/C=C/COC(=O)c4ccc(O)cc4)cc3[C@@H]2COC(=O)c2ccc(O)cc2)ccc1O` [QUIQUESETINERVIUSIN A]: the IC50 is 23.4 µM in the data set on RAW264.7, 23.7 µM in data set [2] and over 200 µM in data set [4]. The viability in data set [3] and in data set [5] was over 90% throughout.

Values taken from ChEMBL document CHEMBL1221409, “Antioxidant and anti-inflammatory phenylpropanoid derivatives from Calamus quiquesetinervius” (J Nat Prod, 2010).
